Source: ChEMBL document CHEMBL4145630, “Development of Highly Potent and Selective Steroidal Inhibitors and Degraders of CDK8” (ACS Med Chem Lett, 2018)

Tests used:
[1] = target: T1, Cyclin-dependent kinase 19 (Homo sapiens, UniProt Q9BWU1); assay: Inhibition of human CDK19 (M1 to N360 residues) expressed in bacterial expression system by KINOMEscan assay
[2] = target: T2, Cyclin-dependent kinase 8 (Homo sapiens, UniProt P49336); assay: Inhibition of wild-type human partial length CDK8 (M1 to T360 residues) expressed in bacterial expression system at 10 uM by Kinomescan method relative to control
Method in brief: (§1)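 Ambit KINOMEscan binding panel run at a single 10 μM concentration; results expressed relative to control, with a 90% inhibition cutoff applied.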

[3] = target: T2, Cyclin-dependent kinase 8; assay: Inhibition of CDK8 (unknown origin)
[4] = target: T2, Cyclin-dependent kinase 8; assay: Inhibition of CDK8 in human HepG2 cells assessed as reduction in IFNgamma-induced STAT1 phosphorylation at S727 measured after 18 hrs by Western blot analysis; type: cell-based
[5] = target: T3, Serine/threonine-protein kinase Nek1 (Homo sapiens, UniProt Q96PY6); assay: Inhibition of wild-type human partial length NEK1 (M1 to K278 residues) expressed in bacterial expression system by Kinomescan method
T3 sequence (Q96PY6 whole entry): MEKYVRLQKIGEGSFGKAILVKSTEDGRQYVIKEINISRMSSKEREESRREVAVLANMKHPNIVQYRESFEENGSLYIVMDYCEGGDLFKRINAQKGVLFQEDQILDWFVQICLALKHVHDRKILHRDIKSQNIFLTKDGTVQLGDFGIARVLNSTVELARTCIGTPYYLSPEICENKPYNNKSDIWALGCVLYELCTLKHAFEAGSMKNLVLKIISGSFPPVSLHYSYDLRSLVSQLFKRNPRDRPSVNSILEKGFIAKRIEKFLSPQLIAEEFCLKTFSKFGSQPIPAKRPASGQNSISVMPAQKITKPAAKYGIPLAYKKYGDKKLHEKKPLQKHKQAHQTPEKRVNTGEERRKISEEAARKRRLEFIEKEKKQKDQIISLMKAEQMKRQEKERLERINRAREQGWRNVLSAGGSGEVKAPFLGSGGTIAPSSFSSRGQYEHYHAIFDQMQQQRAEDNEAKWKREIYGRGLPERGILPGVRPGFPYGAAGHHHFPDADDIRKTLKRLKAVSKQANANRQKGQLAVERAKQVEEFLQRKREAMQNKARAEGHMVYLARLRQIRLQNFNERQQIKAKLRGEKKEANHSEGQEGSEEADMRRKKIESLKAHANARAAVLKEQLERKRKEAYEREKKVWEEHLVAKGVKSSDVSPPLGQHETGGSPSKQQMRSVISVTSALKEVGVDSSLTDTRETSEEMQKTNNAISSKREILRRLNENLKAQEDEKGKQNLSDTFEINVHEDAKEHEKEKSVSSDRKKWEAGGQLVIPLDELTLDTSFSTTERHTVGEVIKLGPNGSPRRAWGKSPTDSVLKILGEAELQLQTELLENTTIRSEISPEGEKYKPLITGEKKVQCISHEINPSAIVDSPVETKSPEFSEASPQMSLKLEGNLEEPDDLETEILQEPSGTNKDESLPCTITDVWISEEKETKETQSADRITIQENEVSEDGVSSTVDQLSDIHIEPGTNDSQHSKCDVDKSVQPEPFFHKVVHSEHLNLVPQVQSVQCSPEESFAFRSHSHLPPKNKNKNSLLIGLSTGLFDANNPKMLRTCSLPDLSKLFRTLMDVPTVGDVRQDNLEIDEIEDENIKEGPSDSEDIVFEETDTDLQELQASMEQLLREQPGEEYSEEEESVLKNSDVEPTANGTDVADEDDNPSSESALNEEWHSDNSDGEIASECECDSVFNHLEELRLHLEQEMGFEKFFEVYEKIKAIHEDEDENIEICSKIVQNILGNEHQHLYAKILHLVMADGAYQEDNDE

[6] = target: T1, Cyclin-dependent kinase 19; assay: Inhibition of human CDK19 (M1 to N360 residues) expressed in bacterial expression system at 10 uM by KINOMEscan assay relative to control
[7] = target: 1-phosphatidylinositol 3-phosphate 5-kinase (Homo sapiens) (UniProt Q9Y2I7); assay: Inhibition of wild-type human partial length PIKFYVE (F1512 to C2098 residues) expressed in mammalian expression system at 10 uM by Kinomescan method relative to control; method in brief: as §1
[8] = target: T4, Serine/threonine-protein kinase Nek1 (Homo sapiens) (UniProt Q96PY6); assay: Inhibition of wild-type human partial length NEK1 (M1 to K278 residues) expressed in bacterial expression system at 10 uM by Kinomescan method relative to control; method in brief: as §1
T4 sequence (whole entry): T3 sequence (Q96PY6 whole entry)

T2 sequence (P49336 whole entry, the tested form may be a part): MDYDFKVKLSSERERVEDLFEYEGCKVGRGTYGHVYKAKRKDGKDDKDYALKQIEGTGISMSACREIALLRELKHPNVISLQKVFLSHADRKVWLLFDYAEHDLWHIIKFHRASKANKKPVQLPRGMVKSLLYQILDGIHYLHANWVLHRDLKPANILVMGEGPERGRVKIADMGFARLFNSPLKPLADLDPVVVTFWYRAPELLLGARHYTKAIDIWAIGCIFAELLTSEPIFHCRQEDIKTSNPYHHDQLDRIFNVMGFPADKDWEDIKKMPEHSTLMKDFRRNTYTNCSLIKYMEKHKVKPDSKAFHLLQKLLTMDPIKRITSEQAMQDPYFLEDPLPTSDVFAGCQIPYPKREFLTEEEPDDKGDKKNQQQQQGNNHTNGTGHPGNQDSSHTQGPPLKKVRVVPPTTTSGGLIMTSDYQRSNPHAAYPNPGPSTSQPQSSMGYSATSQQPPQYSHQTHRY
T1 sequence (Q9BWU1 whole entry, the tested form may be a part): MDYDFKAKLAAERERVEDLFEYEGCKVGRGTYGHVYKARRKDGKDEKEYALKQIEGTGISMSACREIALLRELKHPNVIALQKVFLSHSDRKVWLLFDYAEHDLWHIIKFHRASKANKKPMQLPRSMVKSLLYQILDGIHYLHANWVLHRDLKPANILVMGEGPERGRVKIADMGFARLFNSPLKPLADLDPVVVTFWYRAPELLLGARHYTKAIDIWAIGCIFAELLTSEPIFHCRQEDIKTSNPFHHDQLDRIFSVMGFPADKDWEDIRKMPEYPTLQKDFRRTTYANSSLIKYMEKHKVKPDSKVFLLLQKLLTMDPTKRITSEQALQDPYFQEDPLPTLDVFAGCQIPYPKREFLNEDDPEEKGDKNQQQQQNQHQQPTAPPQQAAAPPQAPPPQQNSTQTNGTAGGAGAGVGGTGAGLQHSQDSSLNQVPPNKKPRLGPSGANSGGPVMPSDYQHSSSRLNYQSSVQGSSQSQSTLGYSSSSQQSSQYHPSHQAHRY
Sequence of 1-phosphatidylinositol 3-phosphate 5-kinase (Homo sapiens) (Q9Y2I7 whole entry, the tested form may be a part): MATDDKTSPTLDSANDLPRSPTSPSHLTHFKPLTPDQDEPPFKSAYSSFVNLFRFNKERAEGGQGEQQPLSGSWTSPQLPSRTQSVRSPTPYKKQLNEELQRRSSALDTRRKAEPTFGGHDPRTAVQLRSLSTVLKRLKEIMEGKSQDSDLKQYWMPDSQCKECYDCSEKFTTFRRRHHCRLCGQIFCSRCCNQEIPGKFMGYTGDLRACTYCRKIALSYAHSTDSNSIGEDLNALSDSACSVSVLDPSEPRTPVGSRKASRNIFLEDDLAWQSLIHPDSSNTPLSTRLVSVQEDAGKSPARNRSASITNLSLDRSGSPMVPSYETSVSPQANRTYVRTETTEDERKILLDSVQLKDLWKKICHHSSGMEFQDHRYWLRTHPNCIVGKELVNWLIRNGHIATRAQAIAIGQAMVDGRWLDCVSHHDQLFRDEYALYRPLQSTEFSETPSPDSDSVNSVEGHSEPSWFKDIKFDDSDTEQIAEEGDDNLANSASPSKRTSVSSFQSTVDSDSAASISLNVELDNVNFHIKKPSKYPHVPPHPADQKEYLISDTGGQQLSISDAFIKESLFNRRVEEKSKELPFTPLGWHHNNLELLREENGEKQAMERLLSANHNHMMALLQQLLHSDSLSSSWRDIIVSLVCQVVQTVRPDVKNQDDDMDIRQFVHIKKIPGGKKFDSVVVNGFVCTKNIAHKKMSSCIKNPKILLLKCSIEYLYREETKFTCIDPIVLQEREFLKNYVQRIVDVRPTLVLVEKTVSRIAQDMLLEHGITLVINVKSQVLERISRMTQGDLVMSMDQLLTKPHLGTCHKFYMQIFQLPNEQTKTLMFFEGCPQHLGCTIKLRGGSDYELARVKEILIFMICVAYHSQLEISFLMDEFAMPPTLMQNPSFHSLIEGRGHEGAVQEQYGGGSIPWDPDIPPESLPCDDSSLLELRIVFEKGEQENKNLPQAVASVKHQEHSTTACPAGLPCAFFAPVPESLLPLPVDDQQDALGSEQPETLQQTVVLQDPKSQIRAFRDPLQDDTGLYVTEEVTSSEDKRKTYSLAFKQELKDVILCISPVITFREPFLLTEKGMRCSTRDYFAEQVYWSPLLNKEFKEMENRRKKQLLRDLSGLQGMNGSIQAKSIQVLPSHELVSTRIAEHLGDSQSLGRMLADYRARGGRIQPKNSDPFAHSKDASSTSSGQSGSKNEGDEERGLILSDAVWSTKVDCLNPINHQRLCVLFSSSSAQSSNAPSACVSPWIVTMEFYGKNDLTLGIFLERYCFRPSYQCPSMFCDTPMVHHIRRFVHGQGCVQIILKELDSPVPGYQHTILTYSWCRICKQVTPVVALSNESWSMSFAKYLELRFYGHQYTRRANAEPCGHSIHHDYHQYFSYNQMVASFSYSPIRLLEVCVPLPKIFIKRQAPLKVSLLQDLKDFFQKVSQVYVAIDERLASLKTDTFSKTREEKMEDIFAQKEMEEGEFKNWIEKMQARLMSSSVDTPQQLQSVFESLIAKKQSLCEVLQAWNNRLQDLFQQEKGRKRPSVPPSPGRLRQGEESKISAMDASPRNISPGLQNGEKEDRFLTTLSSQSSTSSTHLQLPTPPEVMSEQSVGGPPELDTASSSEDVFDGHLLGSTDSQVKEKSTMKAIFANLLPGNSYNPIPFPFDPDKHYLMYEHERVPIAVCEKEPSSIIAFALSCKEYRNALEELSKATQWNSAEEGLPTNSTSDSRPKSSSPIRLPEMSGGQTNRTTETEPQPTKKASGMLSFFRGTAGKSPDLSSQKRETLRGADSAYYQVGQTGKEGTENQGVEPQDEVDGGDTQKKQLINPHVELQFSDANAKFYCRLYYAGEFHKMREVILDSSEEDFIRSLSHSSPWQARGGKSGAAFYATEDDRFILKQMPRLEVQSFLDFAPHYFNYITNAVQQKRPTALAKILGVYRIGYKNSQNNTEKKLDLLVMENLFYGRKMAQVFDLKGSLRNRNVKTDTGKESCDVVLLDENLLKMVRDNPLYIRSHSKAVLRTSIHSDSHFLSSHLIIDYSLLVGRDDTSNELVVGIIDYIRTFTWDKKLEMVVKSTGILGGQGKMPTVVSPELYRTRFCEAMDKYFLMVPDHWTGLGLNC

## CN(C)[C@H]1CC[C@@]2(C)C(=CC[C@H]3[C@@H]4CC[C@H](c5ccc6ccncc6c5)[C@@]4(C)CC[C@@H]32)C1
[1]
  IC50: 8 nM
[2]
  inhibition: > 90%
[3]
  IC50: 16 nM
[4]
  inhibition: Dose-dependent effect
[5]
  IC50: > 10000 nM
[6]
  inhibition: > 90%
[7]
  inhibition: > 90%
[8]
  inhibition: > 90%
